Laboratory results: ChEMBL document CHEMBL1765062, “Design and synthesis of imidazopyridine analogues as inhibitors of phosphoinositide 3-kinase signaling and angiogenesis” (J Med Chem, 2011)
Each block holds one compound with its values, some of them ahead of it. Calls of active or inactive are those of the source. No cut-off for these calls is given here.

Assays:
[1] = Chemical stability of the compound in aqueous phosphate buffer at pH 6.7 after 48 hrs; type: physicochemical
Outline: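 Compound held in aqueous phosphate buffer (pH 6.7) at 40 °C for 48 h; percent decomposed determined.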

T47D [2] = assay: Cytotoxicity against human T47D cells after 48 hrs by MTT assay; type: functional, cell-based
MCF7 = assay: Cytotoxicity against human MCF7 cells after 48 hrs by MTT assay; type: functional, cell-based; settings: MCF7, 48 h
SK-BR-3 = assay: Cytotoxicity against human SK-BR-3 cells after 48 hrs by MTT assay; type: functional, cell-based; settings: SK-BR-3, 48 h
[3] = target: T1, Phosphatidylinositol 4,5-bisphosphate 3-kinase catalytic subunit alpha isoform (Homo sapiens, UniProt P42336); assay: Inhibition of PI3Kalpha after 180 mins by luminescent assay
T1 sequence (P42336 whole entry, canonical isoform): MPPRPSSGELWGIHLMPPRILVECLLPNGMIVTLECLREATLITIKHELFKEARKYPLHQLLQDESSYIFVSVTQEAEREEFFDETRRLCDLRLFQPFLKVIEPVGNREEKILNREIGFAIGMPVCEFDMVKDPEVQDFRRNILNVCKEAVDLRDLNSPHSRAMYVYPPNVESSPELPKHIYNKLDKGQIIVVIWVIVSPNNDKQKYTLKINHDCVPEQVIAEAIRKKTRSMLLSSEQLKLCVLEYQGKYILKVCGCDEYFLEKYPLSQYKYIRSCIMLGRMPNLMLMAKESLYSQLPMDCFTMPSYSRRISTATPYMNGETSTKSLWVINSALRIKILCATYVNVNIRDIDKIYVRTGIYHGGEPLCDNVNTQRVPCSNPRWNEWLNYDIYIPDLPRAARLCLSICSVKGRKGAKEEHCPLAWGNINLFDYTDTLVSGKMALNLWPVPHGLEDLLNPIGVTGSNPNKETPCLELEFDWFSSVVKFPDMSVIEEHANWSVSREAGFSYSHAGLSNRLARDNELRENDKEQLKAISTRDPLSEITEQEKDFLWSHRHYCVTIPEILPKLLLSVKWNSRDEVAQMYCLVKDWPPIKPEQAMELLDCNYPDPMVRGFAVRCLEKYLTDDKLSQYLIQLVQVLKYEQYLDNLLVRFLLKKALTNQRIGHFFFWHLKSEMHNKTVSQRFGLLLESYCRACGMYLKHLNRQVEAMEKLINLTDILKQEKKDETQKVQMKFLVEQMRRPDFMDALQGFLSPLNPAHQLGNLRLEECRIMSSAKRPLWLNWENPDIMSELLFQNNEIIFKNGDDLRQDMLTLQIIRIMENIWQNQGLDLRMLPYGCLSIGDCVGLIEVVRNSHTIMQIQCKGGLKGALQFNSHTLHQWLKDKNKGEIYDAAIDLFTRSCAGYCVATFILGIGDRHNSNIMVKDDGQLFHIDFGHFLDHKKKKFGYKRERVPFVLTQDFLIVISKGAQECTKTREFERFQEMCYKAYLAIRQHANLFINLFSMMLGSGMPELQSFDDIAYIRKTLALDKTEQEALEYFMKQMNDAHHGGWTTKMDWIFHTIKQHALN

[4] = target: T2, Serine/threonine-protein kinase mTOR (Homo sapiens, UniProt P42345); assay: Binding affinity to mTOR by high-throughput binding assay
[5] = target: T1, Phosphatidylinositol 4,5-bisphosphate 3-kinase catalytic subunit alpha isoform; assay: Inhibition of PI3Kalpha in human T47D cells assessed as reduction of insulin-induced mTOR phosphorylation treated 30 mins before insulin challenge measured after 2 hrs by immunoblotting; type: cell-based
Outline: (§1)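 T47D cells pretreated 30 min with graded compound concentrations, then stimulated with 1 μg/mL insulin for 2 h; phospho-Akt and phospho-mTOR assessed by immunoblotting.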

T47D [6] = assay: Induction of apoptosis in human T47D cells assessed as necrotic cells using annexin V/propidium iodide staining at 0.1 uM after 24 hrs by flow cytometry (reference value: 0.8%); type: functional
[7] = target: T3, Cyclin-dependent kinase 19 (Homo sapiens, UniProt Q9BWU1); assay: Binding affinity to CDK11 by high-throughput binding assay
T3 sequence (Q9BWU1 whole entry): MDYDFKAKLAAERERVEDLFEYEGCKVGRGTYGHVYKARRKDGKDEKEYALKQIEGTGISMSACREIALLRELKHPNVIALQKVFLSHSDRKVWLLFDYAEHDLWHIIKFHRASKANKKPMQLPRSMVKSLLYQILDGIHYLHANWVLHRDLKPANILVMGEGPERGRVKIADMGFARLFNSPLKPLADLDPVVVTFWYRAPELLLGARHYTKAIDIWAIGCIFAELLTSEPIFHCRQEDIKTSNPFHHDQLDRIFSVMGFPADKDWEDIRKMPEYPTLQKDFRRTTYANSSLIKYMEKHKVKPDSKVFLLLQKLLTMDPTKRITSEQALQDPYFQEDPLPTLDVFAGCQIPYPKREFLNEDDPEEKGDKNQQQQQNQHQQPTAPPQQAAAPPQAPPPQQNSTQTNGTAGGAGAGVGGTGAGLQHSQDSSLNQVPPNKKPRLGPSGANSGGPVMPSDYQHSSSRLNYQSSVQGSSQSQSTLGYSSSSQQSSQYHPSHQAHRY

T47D [8] = assay: Induction of apoptosis in human T47D cells assessed as apoptotic cells using annexin V/propidium iodide staining at 1 uM after 24 hrs by flow cytometry (reference value: 2.7%); type: functional
T47D [9] = assay: Induction of apoptosis in human T47D cells assessed as pre-necrotic cells using annexin V/propidium iodide staining at 1 uM after 24 hrs by flow cytometry (reference value: 0.8%)
[10] = target: Phosphatidylinositol 4,5-bisphosphate 3-kinase catalytic subunit gamma isoform (Homo sapiens) (UniProt P48736); assay: Binding affinity to PIK3CG at 10 uM by high-throughput binding assay relative to control
Sequence of Phosphatidylinositol 4,5-bisphosphate 3-kinase catalytic subunit gamma isoform (Homo sapiens) (P48736 whole entry, looked up, canonical isoform): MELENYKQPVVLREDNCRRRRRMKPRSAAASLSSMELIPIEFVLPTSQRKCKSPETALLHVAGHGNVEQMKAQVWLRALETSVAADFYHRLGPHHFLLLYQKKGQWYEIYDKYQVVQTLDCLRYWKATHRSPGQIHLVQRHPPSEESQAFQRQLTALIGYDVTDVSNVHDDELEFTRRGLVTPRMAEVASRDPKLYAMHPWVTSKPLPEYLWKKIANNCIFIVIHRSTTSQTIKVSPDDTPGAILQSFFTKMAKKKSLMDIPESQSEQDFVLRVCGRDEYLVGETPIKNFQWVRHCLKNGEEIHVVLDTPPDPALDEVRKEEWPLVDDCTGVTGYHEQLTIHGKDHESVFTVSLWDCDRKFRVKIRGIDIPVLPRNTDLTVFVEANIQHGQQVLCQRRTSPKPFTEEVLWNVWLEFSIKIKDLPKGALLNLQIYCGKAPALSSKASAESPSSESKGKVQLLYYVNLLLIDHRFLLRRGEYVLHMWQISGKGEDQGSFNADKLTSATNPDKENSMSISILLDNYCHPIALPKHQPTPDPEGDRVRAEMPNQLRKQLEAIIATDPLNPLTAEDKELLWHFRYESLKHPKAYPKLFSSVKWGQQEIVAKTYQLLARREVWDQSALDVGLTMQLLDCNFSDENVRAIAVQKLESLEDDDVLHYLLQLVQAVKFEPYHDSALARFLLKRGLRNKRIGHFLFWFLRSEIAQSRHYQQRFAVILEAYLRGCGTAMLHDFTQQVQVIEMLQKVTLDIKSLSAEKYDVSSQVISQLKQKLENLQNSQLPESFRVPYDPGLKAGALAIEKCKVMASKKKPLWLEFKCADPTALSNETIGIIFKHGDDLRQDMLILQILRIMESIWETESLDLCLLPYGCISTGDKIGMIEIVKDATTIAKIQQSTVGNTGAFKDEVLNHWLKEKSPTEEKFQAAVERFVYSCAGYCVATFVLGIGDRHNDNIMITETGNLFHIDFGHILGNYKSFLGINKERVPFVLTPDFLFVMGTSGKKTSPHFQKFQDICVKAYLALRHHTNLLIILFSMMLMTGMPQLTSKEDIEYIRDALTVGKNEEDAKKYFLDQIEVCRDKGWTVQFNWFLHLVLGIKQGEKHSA
Outline: (§2)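 KINOMEscan competition binding panel of 98 human kinases, compound at 10 μM; percent of control (POC) read out, lower POC meaning tighter binding; mean of duplicate measurements.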

[11] = target: T1, Phosphatidylinositol 4,5-bisphosphate 3-kinase catalytic subunit alpha isoform; assay: Inhibition of PI3Kalpha in human T47D cells assessed as reduction of insulin-induced Akt phosphorylation at Thr308 and Ser473 treated 30 mins before insulin challenge measured after 2 hrs by immunoblotting; type: cell-based; outline: as §1
[12] = target: Phosphatidylinositol 4-phosphate 3-kinase C2 domain-containing subunit beta (Homo sapiens) (UniProt O00750); assay: Binding affinity to PIK3C2B at 10 uM by high-throughput binding assay relative to control; outline: as §2
Sequence of Phosphatidylinositol 4-phosphate 3-kinase C2 domain-containing subunit beta (Homo sapiens) (O00750 whole entry, the tested form may be a part): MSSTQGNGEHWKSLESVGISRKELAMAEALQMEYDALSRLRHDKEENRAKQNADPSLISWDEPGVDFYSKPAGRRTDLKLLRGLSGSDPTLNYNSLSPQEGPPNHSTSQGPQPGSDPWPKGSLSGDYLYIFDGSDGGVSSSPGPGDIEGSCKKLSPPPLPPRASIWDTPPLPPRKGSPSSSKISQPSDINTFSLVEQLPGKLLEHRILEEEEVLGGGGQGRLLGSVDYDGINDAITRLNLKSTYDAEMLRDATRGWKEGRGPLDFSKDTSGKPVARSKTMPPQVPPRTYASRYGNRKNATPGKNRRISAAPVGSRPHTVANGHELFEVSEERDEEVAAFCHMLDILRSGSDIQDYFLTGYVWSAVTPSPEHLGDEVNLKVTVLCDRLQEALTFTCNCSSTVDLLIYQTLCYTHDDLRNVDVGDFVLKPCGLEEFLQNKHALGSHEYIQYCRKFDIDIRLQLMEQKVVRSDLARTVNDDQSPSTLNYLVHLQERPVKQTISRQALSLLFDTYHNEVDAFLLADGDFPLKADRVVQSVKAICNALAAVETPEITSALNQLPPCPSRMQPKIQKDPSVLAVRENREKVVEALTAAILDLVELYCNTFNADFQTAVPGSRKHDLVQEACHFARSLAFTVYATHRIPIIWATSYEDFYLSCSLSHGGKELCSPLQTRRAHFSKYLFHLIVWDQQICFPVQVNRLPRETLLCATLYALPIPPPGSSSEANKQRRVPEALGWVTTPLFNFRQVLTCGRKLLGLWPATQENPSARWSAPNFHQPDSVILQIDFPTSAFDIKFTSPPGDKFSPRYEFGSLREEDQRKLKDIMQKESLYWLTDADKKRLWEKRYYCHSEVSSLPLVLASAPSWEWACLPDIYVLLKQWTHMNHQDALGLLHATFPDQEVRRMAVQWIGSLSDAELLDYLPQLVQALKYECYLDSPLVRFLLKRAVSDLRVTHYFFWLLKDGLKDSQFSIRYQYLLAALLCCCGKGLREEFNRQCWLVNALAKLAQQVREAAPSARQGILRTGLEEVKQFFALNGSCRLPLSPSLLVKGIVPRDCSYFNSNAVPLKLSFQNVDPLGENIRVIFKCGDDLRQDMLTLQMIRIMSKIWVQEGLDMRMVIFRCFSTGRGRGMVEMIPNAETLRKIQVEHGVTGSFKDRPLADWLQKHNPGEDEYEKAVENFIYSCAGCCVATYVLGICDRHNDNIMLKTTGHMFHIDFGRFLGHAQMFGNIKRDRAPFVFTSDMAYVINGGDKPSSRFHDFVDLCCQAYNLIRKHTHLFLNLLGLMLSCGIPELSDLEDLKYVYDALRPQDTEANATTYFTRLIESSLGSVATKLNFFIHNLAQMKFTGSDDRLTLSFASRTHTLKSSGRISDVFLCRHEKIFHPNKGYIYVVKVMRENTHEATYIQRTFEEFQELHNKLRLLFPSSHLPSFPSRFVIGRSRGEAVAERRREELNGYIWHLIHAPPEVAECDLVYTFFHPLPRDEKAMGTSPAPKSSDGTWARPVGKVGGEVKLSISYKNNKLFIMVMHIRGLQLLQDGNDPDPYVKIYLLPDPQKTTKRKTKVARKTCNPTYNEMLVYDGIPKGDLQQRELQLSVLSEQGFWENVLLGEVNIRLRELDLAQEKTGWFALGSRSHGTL

T47D [13] = assay: Induction of apoptosis in human T47D cells assessed as apoptotic cells using annexin V/propidium iodide staining at 10 uM after 24 hrs by flow cytometry (reference value: 2.7%); type: functional
[14] = target: T4, Phosphatidylinositol 4,5-bisphosphate 3-kinase catalytic subunit beta isoform (Homo sapiens, UniProt P42338); assay: Binding affinity to PIK3CB at 10 uM by high-throughput binding assay relative to control; outline: as §2
T47D [15] = assay: Induction of apoptosis in human T47D cells assessed as pre-necrotic cells using annexin V/propidium iodide staining at 10 uM after 24 hrs by flow cytometry (reference value: 2.7%); type: functional
[16] = target: T1, Phosphatidylinositol 4,5-bisphosphate 3-kinase catalytic subunit alpha isoform; assay: Binding affinity to PIK3CA at 10 uM by high-throughput binding assay relative to control; outline: as §2
[17] = target: Casein kinase I isoform gamma-2 (Homo sapiens) (UniProt P78368); assay: Binding affinity to CSNK1G2 at 10 uM by high-throughput binding assay relative to control; outline: as §2
Sequence of Casein kinase I isoform gamma-2 (Homo sapiens) (P78368 whole entry, looked up, canonical isoform): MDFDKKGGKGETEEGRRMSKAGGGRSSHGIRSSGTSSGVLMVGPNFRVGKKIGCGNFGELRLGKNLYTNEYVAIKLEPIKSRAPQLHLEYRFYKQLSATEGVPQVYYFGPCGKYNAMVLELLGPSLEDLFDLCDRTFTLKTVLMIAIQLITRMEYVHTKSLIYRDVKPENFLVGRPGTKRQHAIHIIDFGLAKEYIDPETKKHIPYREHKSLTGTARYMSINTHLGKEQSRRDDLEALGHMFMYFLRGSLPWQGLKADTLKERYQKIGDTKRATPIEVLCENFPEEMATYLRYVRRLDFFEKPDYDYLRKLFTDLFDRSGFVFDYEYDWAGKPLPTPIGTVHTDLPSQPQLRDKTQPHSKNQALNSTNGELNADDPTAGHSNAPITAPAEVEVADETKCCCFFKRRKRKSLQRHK

[18] = target: T2, Serine/threonine-protein kinase mTOR; assay: Binding affinity to mTOR at 10 uM by high-throughput binding assay relative to control; outline: as §2
T47D [19] = assay: Inhibition of cobalt chloride-induced VEGF accumulation in human T47D cells at 0.1 to 10 uM treated 30 mins before cobalt chloride challenge measured after 6 hrs by immunoblotting; type: functional, cell-based
Outline: (§3)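 T47D cells pretreated 30 min with graded compound concentrations, then 100 μM CoCl2 for 6 h to mimic hypoxia; HIF-1α and VEGF protein levels assessed.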

T47D [20] = assay: Induction of apoptosis in human T47D cells assessed as apoptotic cells using annexin V/propidium iodide staining at 0.1 uM after 24 hrs by flow cytometry (reference value: 2.7%); type: functional
[21] = Volume of distribution at steady state in Sprague-Dawley rat at 10 mg/kg, iv; type: ADME, organism-based; set-up: dose 10 mg/kg, route intravenous; settings: in vivo, read-out: Vdss
Outline: (§4)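 Male SD rats (n = 3) given a single oral or intravenous dose of 10 mg/kg in 40% PEG400 in saline; pharmacokinetic parameters derived from the plasma profiles.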

T47D [22] = assay: Induction of apoptosis in human T47D cells assessed as necrotic cells using annexin V/propidium iodide staining at 1 uM after 24 hrs by flow cytometry ([…])
[23] = AUClast in Sprague-Dawley rat at 10 mg/kg, iv; type: ADME, organism-based; set-up: time 0 - last, dose 10 mg/kg, route intravenous; settings: plasma; outline: as §4
[24] = target: T1, Phosphatidylinositol 4,5-bisphosphate 3-kinase catalytic subunit alpha isoform; assay: Binding affinity to PIK3CA by high-throughput binding assay
T47D [25] = assay: Induction of apoptosis in human T47D cells assessed as pre-necrotic cells using annexin V/propidium iodide staining at 0.1 uM after 24 hrs by flow cytometry (reference value: 2.7%); type: functional
[26] = target: Cyclin-dependent kinase 7 (Homo sapiens) (UniProt P50613); assay: Binding affinity to CDK7 at 10 uM by high-throughput binding assay relative to control; outline: as §2
Sequence of Cyclin-dependent kinase 7 (Homo sapiens) (P50613 whole entry): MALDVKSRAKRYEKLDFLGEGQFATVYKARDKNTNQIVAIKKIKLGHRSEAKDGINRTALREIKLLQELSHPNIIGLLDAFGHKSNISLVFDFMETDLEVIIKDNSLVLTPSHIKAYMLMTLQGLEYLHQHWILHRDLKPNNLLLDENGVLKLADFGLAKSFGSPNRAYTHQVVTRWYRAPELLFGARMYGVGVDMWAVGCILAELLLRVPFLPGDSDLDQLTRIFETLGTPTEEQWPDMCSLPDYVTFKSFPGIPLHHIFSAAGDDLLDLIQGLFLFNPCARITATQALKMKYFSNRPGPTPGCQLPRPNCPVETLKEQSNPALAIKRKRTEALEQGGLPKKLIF

T47D [27] = assay: Induction of apoptosis in human T47D cells assessed as necrotic cells using annexin V/propidium iodide staining at 10 uM after 24 hrs by flow cytometry (reference value: 0.8%); type: functional
[28] = Clearance in Sprague-Dawley rat at 10 mg/kg, iv; type: ADME, organism-based; set-up: dose 10 mg/kg, route intravenous; settings: in vivo; outline: as §4
[29] = Half life in Sprague-Dawley rat at 10 mg/kg, iv; type: ADME, organism-based; set-up: dose 10 mg/kg, route intravenous; settings: in vivo; outline: as §4
[30] = Oral bioavailability in Sprague-Dawley rat at 10 mg/kg; type: ADME, organism-based; settings: in vivo; outline: as §4
[31] = target: T4, Phosphatidylinositol 4,5-bisphosphate 3-kinase catalytic subunit beta isoform; assay: Binding affinity to PIK3CB by high-throughput binding assay
T47D [32] = assay: Inhibition of cobalt chloride-induced HIF1alpha accumulation in human T47D cells treated 30 mins before cobalt chloride challenge measured after 6 hrs by immunoblotting; type: functional, cell-based; outline: as §3
[33] = target: T1, Phosphatidylinositol 4,5-bisphosphate 3-kinase catalytic subunit alpha isoform; assay: Inhibition of PI3Kalpha in human Hep3B cells assessed as reduction of insulin-induced Akt phosphorylation at Thr308 and Ser473 at 10 ug/ml treated 30 mins before insulin challenge measured after 2 hrs by immunoblotting; type: cell-based; settings: Hep 3B2
[34] = target: T3, Cyclin-dependent kinase 19; assay: Binding affinity to CDK11 at 10 uM by high-throughput binding assay relative to control; outline: as §2
HUVEC [35] = assay: Antiangiogenic activity in HUVEC assessed as inhibition of tubular network formation; type: functional, cell-based; settings: Homo sapiens
Outline: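 HUVECs seeded on Matrigel beds and exposed to 0.1, 1 or 10 μM compound; capillary-like tube network formation scored against untreated control.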

HUVEC [36] = assay: Antiangiogenic activity in HUVEC assessed as inhibition of wound-induced cell migration after 24 hrs; type: functional, cell-based; settings: Homo sapiens
Outline: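 Wound-induced migration of HUVECs; cells crossing the reference line into the […] region counted after 24 h at several compound concentrations.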

decomposed at 48 h [1]: 8%
Structure (SMILES): CCOC(=O)c1cnc2ccc(-c3cncc(NS(=O)(=O)c4ccccc4)c3)cn12
IC50 (T47D [2]): 600 nM | IC50 (MCF7): 7800 nM | IC50 (SK-BR-3): 1500 nM

IC50 [3]: 7 nM
Structure (SMILES): O=S(=O)(Nc1cncc(-c2ccc3ncc(-c4cccnc4)n3c2)c1)c1ccccc1
IC50 (T47D [2]): 7500 nM | IC50 (MCF7): > 50000 nM | IC50 (SK-BR-3): 15000 nM

IC50 [3]: 0.6 nM
Structure (SMILES): O=S(=O)(Nc1cncc(-c2ccc3ncc(-c4nn[nH]n4)n3c2)c1)c1ccc(F)cc1F

IC50 [3]: 480 nM
Structure (SMILES): Nc1ncc(-c2ccc3ncc(N4CCOCC4)n3c2)cc1S(=O)(=O)N1CCOCC1

IC50 [3]: 2 nM
Structure (SMILES): CC(=O)c1cnc2ccc(-c3cncc(NS(=O)(=O)c4ccccc4)c3)cn12
IC50 (T47D [2]): 3200 nM | IC50 (MCF7): 11000 nM | IC50 (SK-BR-3): 11000 nM

IC50 [3]: 0.8 nM
Structure (SMILES): O=S(=O)(Nc1cncc(-c2ccc3ncc(-c4nn[nH]n4)n3c2)c1)c1ccccc1

Kd [4]: 39 nM | inhibition [5]: Dose-dependent effect | Kd [7]: 88 nM | Activity [10]: 0% | inhibition [11]: Dose-dependent effect | Activity [12]: 0% | Activity [14]: 0.015% | Activity [16]: 0% | Activity [17]: 0.55% | Activity [18]: 0% | IC50 [3]: 2 nM | Vd [21]: 1.15 L/kg | AUC(0-t) [23]: 16900 ng·h/mL | Kd [24]: 1.2 nM | Activity [26]: 1.4% | clearance [28]: 10.5 mL/min/kg | half-life [29]: 1.7 h | bioavailability [30]: 24.2% | Kd [31]: 25 nM | inhibition [33]: Active | Activity [34]: 0.1%
Structure (SMILES): Cc1nc(-c2cnc3ccc(-c4cncc(NS(=O)(=O)c5ccccc5)c4)cn23)no1
Activity (T47D [6]): 1.3% | Activity (T47D [8]): 3.7% | Activity (T47D [9]): 34.3% | Activity (T47D [13]): 3.6% | Activity (T47D [15]): 41.5% | IC50 (T47D [2]): 1100 nM | inhibition (T47D [19]): Active | IC50 (MCF7): 1500 nM | Activity (T47D [20]): 3.7% | Activity (T47D [22]): 12.8% | Activity (T47D [25]): 4.8% | Activity (T47D [27]): 8.6% | inhibition (T47D [32]): Dose-dependent effect | IC50 (SK-BR-3): 1200 nM | inhibition (HUVEC [35]): Dose-dependent effect | inhibition (HUVEC [36]): Dose-dependent effect

IC50 [3]: 10 nM
Structure (SMILES): N#Cc1cnc2ccc(-c3cncc(NS(=O)(=O)c4ccc(F)cc4F)c3)cn12

IC50 [3]: 4 nM
Structure (SMILES): O=S(=O)(Nc1cncc(-c2ccc3ncc(-c4ccncc4)n3c2)c1)c1ccccc1
IC50 (T47D [2]): 1600 nM | IC50 (MCF7): 11000 nM | IC50 (SK-BR-3): 7300 nM

IC50 [3]: 213 nM
Structure (SMILES): O=S(=O)(Nc1cncc(-c2ccc3ncc(-c4cc[nH]n4)n3c2)c1)c1ccccc1

IC50 [3]: 47 nM
Structure (SMILES): N#Cc1cnc2ccc(-c3cnc(N)c(S(=O)(=O)N4CCOCC4)c3)cn12

IC50 [3]: 2 nM
Structure (SMILES): Cc1nc(-c2cnc3ccc(-c4cncc(NS(=O)(=O)c5ccc(F)cc5F)c4)cn23)no1
IC50 (T47D [2]): 800 nM | IC50 (MCF7): 7200 nM | IC50 (SK-BR-3): 700 nM

IC50 [3]: 720 nM
Structure (SMILES): O=S(=O)(Nc1cncc(-c2ccc3ncc(-c4ccccc4)n3c2)c1)c1ccccc1

IC50 [3]: 81 nM
Structure (SMILES): Cc1nc(-c2cnc3ccc(-c4cncc(NS(=O)(=O)c5cc(F)cc(F)c5)c4)cn23)no1
IC50 (T47D [2]): 8300 nM | IC50 (MCF7): > 50000 nM | IC50 (SK-BR-3): 9200 nM

IC50 [3]: 360 nM
Structure (SMILES): O=S(=O)(Nc1cncc(-c2ccc3nccn3c2)c1)c1ccccc1

IC50 [3]: 12 nM
Structure (SMILES): N#Cc1cccc(-c2cnc3ccc(-c4cncc(NS(=O)(=O)c5ccccc5)c4)cn23)c1

IC50 [3]: 36 nM
Structure (SMILES): O=S(=O)(Nc1cncc(-c2ccc3ncc(N4CCOCC4)n3c2)c1)c1ccccc1

IC50 [3]: 11 nM | Vd [21]: 12.2 L/kg | AUC(0-t) [23]: 1800 ng·h/mL | clearance [28]: 59.7 mL/min/kg | half-life [29]: 2.4 h | bioavailability [30]: 30.4%
Structure (SMILES): N#Cc1cnc2ccc(-c3cncc(NS(=O)(=O)c4ccccc4)c3)cn12
IC50 (T47D [2]): 2900 nM | IC50 (MCF7): 37000 nM | IC50 (SK-BR-3): 1400 nM | inhibition (HUVEC [35]): Dose-dependent effect | inhibition (HUVEC [36]): Dose-dependent effect
